HCT116 PTEN-null: growth suppressors of cells with PTEN tumor suppressor deletion | HCT116 PTEN-null viability, CellTiter-Glo, 60 h; active compounds read low | viability, % at 10 µM | 140,000 tested, 1.2% active | AID 827;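 active means viability at or below a set limit, 4 SD under the median of all tested compounds, cut at about 3.7% in these data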;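 further: PTEN knockout HCT116 line with beta catenin targeted HCT116 as companion control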
Autophagy HCS: autophagy modulation, high-content screen. MEF GFP-LC3 puncta imaging; test concentration mostly 10 µM. calls only at 10 µM (by protocol). 190,000 tested, 0.98% active. AID 463193;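 active means percentage of spot-positive cells more than 3 SD above its plate mean, without a fluorescence outlier flag or 80% toxicity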;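 further: spot-positive cell cutoff set from DMSO-treated cells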
L major viab: inhibitors of Leishmania major promastigote growth. Leishmania major promastigotes, resazurin fluorescence viability. inhibition, % at 10 µM. 200,000 tested, 9% active. AID 1063; in the data active means inhibition above about 50%;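 further: promastigotes grown with compound for 44 hours at 28 °C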
Dynein transport: dynein cargo transport inhibition | 3617.4 mouse cells, GR-EGFP nuclear translocation imaging; test concentration mostly 20 µM; stimulated with dexamethasone, 1 µM; active compounds read low | z-score, hits read low | 220,000 tested, 0.47% active;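 active means plate z-score of nuclear minus cytoplasmic receptor signal below a set negative limit, without overly bright fluorescence or cell loss, cut at about -3.5 in these data, passing the limit was not always enough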;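 further: z-score of nuclear minus cytoplasmic ring GR-EGFP intensity difference per well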
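Also added – dexamethasone, 1.0 µM final · Buffer or medium – tet-free, stripped-serum medium · Schedule – induction 48 h, compound 1 h, agonist 30 min · Detection – formaldehyde fixation, Hoechst nuclear stain, 10x automated fluorescence imaging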
HCT116 bCat-KO: beta-catenin-lacking colon tumor cell growth suppression; HCT116 beta-catenin knockout viability, CellTiter-Glo, 60 h; active compounds read low; viability, % at 10 µM; 140,000 tested, 1.5% active; AID 818;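 active means viability at or under a set limit, the compound median less 4 SD, cut at about 6% in these data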;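 further: 0% = Hyamine 1622 control at 20 µM and 100% = untreated cell control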
The depositor's hits bear a star. In the library only some 9.2% were active in any assay of this set; here they are far more common.

Results for COC(=O)c1c(NC(=O)CSc2nc3nc(C)cc(C)n3n2)sc(C)c1C ?
HCT116 PTEN-null: 95.0; Autophagy HCS: inactive; L major viab: 52.1*; Dynein transport: 0.329; HCT116 bCat-KO: 82.8

How did O=C(CSc1nnc(-c2ccco2)n1Cc1ccccc1)c1ccc(F)cc1 do in these assays?
HCT116 PTEN-null: 76.5; Autophagy HCS: inactive; L major viab: 14.4; Dynein transport: 0.0602; HCT116 bCat-KO: 99.2

Results for Cc1cccc(C)c1NC(=S)Nc1c(C)n(C)n(-c2ccccc2)c1=O ?
HCT116 PTEN-null: 92.0; Autophagy HCS: inactive; L major viab: 29.8; Dynein transport: -0.718; HCT116 bCat-KO: 97.6

What do the screens show for `CC(C)c1cc(=O)oc2c3c4c(cc12)CCCN4CCC3`?
HCT116 PTEN-null: 70.0; Autophagy HCS: inactive; L major viab: 11.3; Dynein transport: 0.662; HCT116 bCat-KO: 80.3

How did CCCn1c(SCC(=O)c2ccc3c(c2)NC(=O)CO3)nc2ccccc21 do in these assays?
HCT116 PTEN-null: 27.9; Autophagy HCS: inactive; L major viab: 2.1; Dynein transport: 2.85; HCT116 bCat-KO: 4.6*

How did O=C(Nc1ccc(Cc2ccncc2)cc1)C1CC1 do in these assays?
HCT116 PTEN-null: 95.2; Autophagy HCS: inactive; L major viab: 0.2; Dynein transport: -0.909; HCT116 bCat-KO: 95.3

What do the screens show for `O=C(Nc1ccncc1)C1c2ccccc2Oc2ccccc21`?
HCT116 PTEN-null: 76.3; Autophagy HCS: inactive; L major viab: 23.5; Dynein transport: -0.889; HCT116 bCat-KO: 92.6

How did CCc1nc(C#N)c(N2CCOCC2)o1 do in these assays?
HCT116 PTEN-null: 95.9; Autophagy HCS: inactive; L major viab: -4.1; Dynein transport: -0.283; HCT116 bCat-KO: 90.1

How did O=C(c1ccco1)N1CCN(c2ncnc3scc(-c4ccc(F)cc4)c23)CC1 do in these assays?
HCT116 PTEN-null: 75.5; Autophagy HCS: inactive; L major viab: 78.3*; Dynein transport: 0.219; HCT116 bCat-KO: 84.3

What do the screens show for `CCN(CC)S(=O)(=O)c1ccc(C(=O)OCn2c(SC)nnc(C)c2=O)cc1`?
HCT116 PTEN-null: 92.7; Autophagy HCS: inactive; L major viab: 4.9; Dynein transport: 0.129; HCT116 bCat-KO: 91.1

What do the screens show for `O=C(Nc1cccc(NC(=O)c2ccc(-c3ccc(Br)cc3)o2)c1)c1ccccc1`?
HCT116 PTEN-null: 6.5; Autophagy HCS: inactive; L major viab: 3.9; Dynein transport: 0.162; HCT116 bCat-KO: 14.8

Results for COc1ccc(CC(=O)c2ccc(OC)c(OC)c2C)cc1OC ?
HCT116 PTEN-null: 57.8; Autophagy HCS: inactive; L major viab: -5.0; Dynein transport: -0.285; HCT116 bCat-KO: 51.8

What do the screens show for `Cc1nn(Cc2ccc(Cl)c(Cl)c2)c(C)c1NC(=O)c1cn(-c2ccccc2)nc1-c1ccccc1`?
HCT116 PTEN-null: 85.8; Autophagy HCS: inactive; L major viab: 77.1*; Dynein transport: 0.76; HCT116 bCat-KO: 80.4

Results for COc1cc(C(=O)OCC(=O)NC2CCS(=O)(=O)C2)ccc1OCc1c(C)noc1C (centres undefined) ?
HCT116 PTEN-null: 113.4; Autophagy HCS: inactive; L major viab: 1.8; Dynein transport: -0.165; HCT116 bCat-KO: 92.9

How did COc1ccc(-c2nc(-c3ccccc3)nc(N3CCN(C)CC3)c2C#N)cc1 do in these assays?
HCT116 PTEN-null: 26.0; Autophagy HCS: inactive; L major viab: 19.8; Dynein transport: 0.152; HCT116 bCat-KO: 28.8

Results for Cc1ccccc1N(CC(=O)N/N=C/c1ccc(F)cc1)C(=O)c1ccccc1 ?
HCT116 PTEN-null: 87.3; Autophagy HCS: inactive; L major viab: 99.2*; Dynein transport: 0.025; HCT116 bCat-KO: 85.0

Results for CC(C)CC(c1nnnn1Cc1cccs1)N1CCN(c2nc3ccccc3s2)CC1 (centres undefined) ?
HCT116 PTEN-null: 65.0; Autophagy HCS: inactive; L major viab: 97.8*; Dynein transport: -0.0933; HCT116 bCat-KO: 63.6

Results for Cc1cccc(NC2=C(NC(=O)c3ccccc3)C(=O)c3ccccc3C2=O)c1 ?
HCT116 PTEN-null: 4.3; Autophagy HCS: inactive; L major viab: 51.9*; Dynein transport: 2.06; HCT116 bCat-KO: 3.6*

Results for O=[N+]([O-])c1ccc(N2CCN(c3nc(-c4ccc(Cl)cc4)cs3)CC2)cc1 ?
HCT116 PTEN-null: 65.9; Autophagy HCS: inactive; L major viab: 97.7*; Dynein transport: 0.721; HCT116 bCat-KO: 64.4

What do the screens show for `O=C(CCNS(=O)(=O)c1cccs1)N1CCCCCC1`?
HCT116 PTEN-null: 99.2; Autophagy HCS: active; L major viab: -4.1; Dynein transport: 3.61; HCT116 bCat-KO: 103.7

What do the screens show for `Cc1c(Cl)cccc1NC(=O)NCc1ccncc1`?
Autophagy HCS: inactive; L major viab: -1.6; Dynein transport: 0.991

Results for CCOc1cc(C2C(C#N)=C(N)OC(C)=C2C(C)=O)c(Br)c(Br)c1OC(C)C (centres undefined) ?
HCT116 PTEN-null: 10.5; Autophagy HCS: inactive; L major viab: 63.8*; Dynein transport: -0.303; HCT116 bCat-KO: 12.3

How did COc1ccc(C(=O)C/C(=C\C(=O)c2ccc(C)cc2)c2ccccc2)cc1 do in these assays?
HCT116 PTEN-null: 9.2; Autophagy HCS: inactive; L major viab: 52.4*; Dynein transport: 0.603; HCT116 bCat-KO: 8.3

What do the screens show for `COC(=O)CSc1nnc(-c2sc3ccccc3c2Cl)o1`?
HCT116 PTEN-null: 102.1; Autophagy HCS: inactive; L major viab: -6.5; Dynein transport: 0.27; HCT116 bCat-KO: 102.7

What do the screens show for `N#CC1=C(O)C(c2ccccc2)n2c1nc(=O)c1ccccc12` (centres undefined)?
HCT116 PTEN-null: 96.3; Autophagy HCS: inactive; L major viab: -7.1; Dynein transport: -0.454; HCT116 bCat-KO: 89.6

How did COc1ccccc1-n1c(SCC(=O)c2ccc(O)cc2O)nc2cc([N+](=O)[O-])ccc21 do in these assays?
HCT116 PTEN-null: 88.0; Autophagy HCS: inactive; L major viab: 51.4*; Dynein transport: -0.709; HCT116 bCat-KO: 88.0

How did C#CCOc1ccc(/C=N/O)cc1Cl do in these assays?
HCT116 PTEN-null: 98.9; Autophagy HCS: inactive; L major viab: 55.0*; Dynein transport: 0.103; HCT116 bCat-KO: 99.5

Results for N=c1c2c(ncn1CCCO)Oc1ccc3ccccc3c1C2c1ccccc1 (centres undefined) ?
Dynein transport: -0.721

Results for O=C(NCc1ccccc1)NC(O)C(Cl)(Cl)Cl (centres undefined) ?
Autophagy HCS: inactive; L major viab: -6.9; Dynein transport: -0.478

Results for CCOc1ccc2nc(N/C(N)=N/C(=S)Nc3ccc(C)c(C)c3)nc(C)c2c1 ?
HCT116 PTEN-null: 62.9; Autophagy HCS: inactive; L major viab: 31.2; Dynein transport: -0.222; HCT116 bCat-KO: 75.1

Results for C/C(=N\Nc1nc2ccccc2[nH]1)c1ccc(C)o1 ?
HCT116 PTEN-null: 70.5; Autophagy HCS: inactive; L major viab: 65.0*; Dynein transport: 2.35; HCT116 bCat-KO: 82.4

What do the screens show for `CC(C)(C)NS(=O)(=O)c1ccc(NC(=O)C(Sc2ccccc2)c2ccccc2)cc1` (centres undefined)?
HCT116 PTEN-null: 1.6*; Autophagy HCS: inactive; L major viab: 55.7*; Dynein transport: -0.25; HCT116 bCat-KO: 1.6*

Results for CCOC(=O)C1(CC2CCCCO2)CCN(Cc2cc3ccccc3[nH]2)CC1 (centres undefined) ?
Autophagy HCS: inactive; L major viab: 66.8*; Dynein transport: -0.291

Results for O=C(c1ccccc1)C(CCC(CN1CCOCC1)C(=O)c1ccccc1)CN1CCOCC1 (centres undefined) ?
HCT116 PTEN-null: 1.9*; Autophagy HCS: inactive; L major viab: 100.5*; Dynein transport: -6.06*; HCT116 bCat-KO: 1.9*
